Source: ChEMBL document CHEMBL3352428, “Successes and challenges in phenotype-based lead discovery for prion diseases” (J Med Chem, 2014)

What was measured:
[1] = Inhibition of mouse RML prion protein infected in mouse ScN2a-cl3 cells after 5 days; type: cell-based; conditions: N2a-cl3, 120 h
Brain [2] = test: Cmax in mouse brain at 10 mg/kg, po administered as single dose; type: ADME, organism-based; parameters: dose 10 mg/kg, route oral; conditions: in vivo
Brain [3] = test: AUC in mouse brain at 10 mg/kg, po administered as single dose; type: ADME, organism-based; parameters: dose 10 mg/kg, route oral; conditions: in vivo
Plasma = test: AUC in mouse plasma at 10 mg/kg, po administered as single dose; type: ADME, organism-based; parameters: dose 10 mg/kg, route oral; conditions: in vivo
[4] = Unbound fraction in mouse brain; type: ADME, tissue-based
Summary of the method: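 The fraction unbound in mouse brain tissue was estimated with an in vitro brain tissue binding assay.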

[5] = AUC in mouse brain at 40 mg/kg, po administered as single dose; type: ADME, organism-based; parameters: dose 40 mg/kg, route oral
[6] = Drug concentration at steady state in mouse brain assessed as total compound level in brain homogenates at 40 mg/kg/day, po measured after 3 days; type: ADME, organism-based; parameters: route oral; conditions: brain homogenate, read-out: Css
Summary of the method: (§1)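 Mice received compound mixed into a liquid rodent diet for 3 days at about 40, 80, 130 or 210 mg kg-1 day-1. Plasma and brain were collected at the end of the last dosing cycle, at a single time point, and analysed as in the single-dose PK studies. Values are total drug in brain homogenate and are treated as pseudo-steady-state concentrations.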

[7] = Drug concentration at steady state in mouse brain assessed as total compound level in brain homogenates at 80 mg/kg/day, po measured after 3 days; type: ADME, organism-based; parameters: route oral; conditions: brain homogenate, read-out: Css; summary of the method: as §1
[8] = Drug concentration at steady state in mouse brain assessed as total compound level in brain homogenates at 130 mg/kg/day, po measured after 3 days; type: ADME, organism-based; parameters: route oral; conditions: brain homogenate, read-out: Css; summary of the method: as §1
[9] = Drug concentration at steady state in mouse brain assessed as total compound level in brain homogenates at 210 mg/kg/day, po measured after 3 days; type: ADME, organism-based; parameters: route oral; conditions: brain homogenate, read-out: Css; summary of the method: as §1
[10] = Volume of distribution at steady state in FVB mouse plasma at 1 mg/kg, iv administered as single dose; type: ADME, organism-based; parameters: dose 1 mg/kg, route intravenous; conditions: read-out: Vdss
Summary of the method: (§2)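 Female FVB mice were given a single dose, 1 mg/kg iv or 10 mg/kg po, and plasma and brain were analysed separately. Brain samples were whole-brain homogenate. Parameters came from concentration–time curves: Vss, clearance, half-life, Cmax, AUC, brain/plasma AUC ratio and bioavailability.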

[11] = Clearance in FVB mouse plasma at 1 mg/kg, iv administered as single dose; type: ADME, organism-based; parameters: dose 1 mg/kg, route intravenous; summary of the method: as §2
[12] = Half life in FVB mouse plasma at 1 mg/kg, iv administered as single dose; type: ADME, organism-based; parameters: dose 1 mg/kg, route intravenous; summary of the method: as §2
[13] = Half life in FVB mouse plasma at 10 mg/kg, po administered as single dose; type: ADME, organism-based; parameters: dose 10 mg/kg, route oral; summary of the method: as §2
[14] = Cmax in FVB mouse plasma at 1 mg/kg, iv administered as single dose; type: ADME, organism-based; parameters: dose 1 mg/kg, route intravenous; summary of the method: as §2
[15] = Cmax in FVB mouse plasma at 10 mg/kg, po administered as single dose; type: ADME, organism-based; parameters: dose 10 mg/kg, route oral; summary of the method: as §2
[16] = Cmax in FVB mouse brain at 10 mg/kg, po administered as single dose; type: ADME, organism-based; parameters: dose 10 mg/kg, route oral; summary of the method: as §2
[17] = AUC in FVB mouse plasma at 1 mg/kg, iv administered as single dose; type: ADME, organism-based; parameters: dose 1 mg/kg, route intravenous
[18] = AUC in FVB mouse plasma at 10 mg/kg, po administered as single dose; type: ADME, organism-based; parameters: dose 10 mg/kg, route oral
[19] = AUC in FVB mouse brain at 10 mg/kg, po administered as single dose; type: ADME, organism-based; parameters: dose 10 mg/kg, route oral
[20] = Ratio of drug level in brain to plasma in FVB mouse brain at 10 mg/kg, po administered as single dose; type: ADME, organism-based; parameters: dose 10 mg/kg, route oral; conditions: brain and plasma, read-out: BPR; summary of the method: as §2
[21] = Oral bioavailability in FVB mouse […] at 10 mg/kg administered as single dose; type: ADME, organism-based; conditions: plasma; summary of the method: as §2
Mus musculus [22] = test: Antiprion activity against mouse RML prion protein infected in mouse assessed as mouse survival at 210 mg/kg/day (reference value: 118 +/- 1 days); type: organism-based
Mus musculus [23] = test: Antiprion activity against mouse Scrapie prion protein ME7 infected in mouse assessed as mouse survival at 210 mg/kg/day (reference value: 126 +/- 2 days); type: organism-based
Cervus elaphus nelsoni = test: Antiprion activity against elk PrpC protein infected in mouse chronic wasting disease model assessed as increase in mouse survival (reference value: 108 +/- 3 days)

**Q.** For Cc1cccc(Nc2nc(-c3ccc(-c4cccnc4)cc3)cs2)n1, which EC50 [1] is on record?
**A.** The EC50 was 68 nM.

**Q.** What about the Cmax (Brain [2]) of the same molecule?
**A.** Its Cmax is 2460 nM.

**Q.** And the AUC (Brain [3])?
**A.** The AUC was 10.9 µM·h.

**Q.** And the AUC (Plasma)?
**A.** Its AUC is 15.6 µM·h.

**Q.** With Cc1cccc(Nc2nc(-c3ccc(-c4ccccc4)cc3)cs2)n1 as the molecule, how does the fraction unbound [4] read?
**A.** Its fraction unbound is 0.08.

**Q.** What about the EC50 [1] of the same molecule?
**A.** Its EC50 is 1300 nM.

**Q.** And the AUC [5]?
**A.** The AUC was 303 µM·h.

**Q.** And the concentration at 72 h [6]?
**A.** Its concentration at 72 h is 8700 nM.

**Q.** What about the concentration at 72 h [7] of the same molecule?
**A.** The concentration at 72 h was 19300 nM.

**Q.** And the concentration at 72 h [8]?
**A.** The concentration at 72 h was 31800 nM.

**Q.** What about the concentration at 72 h [9] of the same molecule?
**A.** The concentration at 72 h was 37400 nM.

**Q.** What about the Vd [10] of the same molecule?
**A.** The Vd was 2.46 L/kg.

**Q.** And the clearance [11]?
**A.** The clearance was 15.3 mL/min/kg.

**Q.** What about the half-life [12] of the same molecule?
**A.** The half-life was 2.16 h.

**Q.** What about the half-life [13] of the same molecule?
**A.** The half-life was 4.65 h.

**Q.** What about the Cmax [14] of the same molecule?
**A.** The Cmax was 2490 nM.

**Q.** What about the Cmax [15] of the same molecule?
**A.** Its Cmax is 1660 nM.

**Q.** And the Cmax [16]?
**A.** Its Cmax is 2450 nM.

**Q.** And the AUC [17]?
**A.** The AUC was 2.78 µM·h.

**Q.** What about the AUC [18] of the same molecule?
**A.** Its AUC is 11.2 µM·h.

**Q.** What about the AUC [19] of the same molecule?
**A.** Its AUC is 29.1 µM·h.

**Q.** What about the Kp [20] of the same molecule?
**A.** The Kp was 2.6.

**Q.** And the bioavailability [21]?
**A.** Its bioavailability is 40.3%.

**Q.** What about the AUC (Brain [3]) of the same molecule?
**A.** The AUC was 9.78 µM·h.

**Q.** And the AUC (Plasma)?
**A.** The AUC was 6.99 µM·h.

**Q.** And the Survival (Mus musculus [22])?
**A.** Its Survival is 204 days.

**Q.** What about the Survival (Mus musculus [23]) of the same molecule?
**A.** Its Survival is 214 days.

**Q.** And the Survival (Cervus elaphus nelsoni)?
**A.** Its Survival is 237 days.

**Q.** For Cc1ccc(Nc2nc(-c3ccc(-c4ccccn4)s3)cs2)nc1, which EC50 [1] is on record?
**A.** Its EC50 is 1200 nM.

**Q.** What about the AUC [5] of the same molecule?
**A.** Its AUC is 4.6 µM·h.

**Q.** For Cc1ccnc(Nc2nc(-c3ccncc3)cs2)c1, which EC50 [1] is on record?
**A.** Its EC50 is 5000 nM.

**Q.** And the AUC [5]?
**A.** Its AUC is 34.6 µM·h.

**Q.** Which EC50 [1] does the source give for Cc1cccc(Nc2nc(-c3cc4ccccc4o3)cs2)n1 here?
**A.** The EC50 was 1500 nM.

**Q.** What about the AUC [5] of the same molecule?
**A.** Its AUC is 65.4 µM·h.

**Q.** What about the concentration at 72 h [6] of the same molecule?
**A.** Its concentration at 72 h is 1310 nM.

**Q.** What about the concentration at 72 h [7] of the same molecule?
**A.** Its concentration at 72 h is 2700 nM.

**Q.** And the concentration at 72 h [8]?
**A.** The concentration at 72 h was 3740 nM.

**Q.** And the concentration at 72 h [9]?
**A.** The concentration at 72 h was 3230 nM.

**Q.** For Cc1cccc(Nc2nc(-c3ccc(N4CCOCC4)cc3)cs2)n1, which EC50 [1] is on record?
**A.** The EC50 was 51 nM.

**Q.** Which AUC [5] does the source give for c1ccc2cc(Nc3nc(-c4ccncc4)cs3)ncc2c1 here?
**A.** Its AUC is 59.1 µM·h.

**Q.** What about the concentration at 72 h [6] of the same molecule?
**A.** Its concentration at 72 h is 20 nM.

**Q.** What about the concentration at 72 h [7] of the same molecule?
**A.** The concentration at 72 h was 80 nM.

**Q.** And the concentration at 72 h [8]?
**A.** Its concentration at 72 h is 40 nM.

**Q.** What about the concentration at 72 h [9] of the same molecule?
**A.** The concentration at 72 h was 100 nM.

**Q.** With COc1ccc(-c2csc(Nc3cc4ccccc4cn3)n2)cc1OC as the molecule, how does the AUC [5] read?
**A.** Its AUC is 6.3 µM·h.

**Q.** What about the concentration at 72 h [6] of the same molecule?
**A.** Its concentration at 72 h is 30 nM.

**Q.** What about the concentration at 72 h [7] of the same molecule?
**A.** Its concentration at 72 h is 60 nM.

**Q.** What about the concentration at 72 h [8] of the same molecule?
**A.** The concentration at 72 h was 140 nM.

**Q.** What about the concentration at 72 h [9] of the same molecule?
**A.** The concentration at 72 h was 320 nM.

**Q.** For C(=N/Nc1ccc(-c2cnco2)cc1)/c1ccncc1, which Vd [10] is on record?
**A.** Its Vd is 1.53 L/kg.

**Q.** And the clearance [11]?
**A.** The clearance was 76 mL/min/kg.

**Q.** What about the half-life [12] of the same molecule?
**A.** The half-life was 0.22 h.

**Q.** What about the half-life [13] of the same molecule?
**A.** The half-life was 1.01 h.

**Q.** And the Cmax [14]?
**A.** Its Cmax is 1760 nM.

**Q.** And the Cmax [15]?
**A.** Its Cmax is 830 nM.

**Q.** And the Cmax [16]?
**A.** Its Cmax is 460 nM.

**Q.** And the AUC [17]?
**A.** The AUC was 0.83 µM·h.

**Q.** And the AUC [18]?
**A.** The AUC was 2.06 µM·h.

**Q.** What about the AUC [19] of the same molecule?
**A.** The AUC was 1.06 µM·h.

**Q.** And the Kp [20]?
**A.** Its Kp is 0.51.

**Q.** What about the bioavailability [21] of the same molecule?
**A.** The bioavailability was 24.8%.
